Compounds with a hit are over-represented: about 1.2% of the library has one in this group of screens.
PMI act hi M6P: increases human PMI activity with near-saturating mannose 6-phosphate; AID 1216; P34949; activation factor at 20 µM; hit rate 0.34% among 190,000; coupled PMI enzyme assay, resazurin fluorescence, 20 min; stronger effect = higher value; 1 = untreated enzyme, 0 = substrate-free blank;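 active means activation factor of 2 or more at 20 µM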
Target sequence (P34949 whole entry, looked up): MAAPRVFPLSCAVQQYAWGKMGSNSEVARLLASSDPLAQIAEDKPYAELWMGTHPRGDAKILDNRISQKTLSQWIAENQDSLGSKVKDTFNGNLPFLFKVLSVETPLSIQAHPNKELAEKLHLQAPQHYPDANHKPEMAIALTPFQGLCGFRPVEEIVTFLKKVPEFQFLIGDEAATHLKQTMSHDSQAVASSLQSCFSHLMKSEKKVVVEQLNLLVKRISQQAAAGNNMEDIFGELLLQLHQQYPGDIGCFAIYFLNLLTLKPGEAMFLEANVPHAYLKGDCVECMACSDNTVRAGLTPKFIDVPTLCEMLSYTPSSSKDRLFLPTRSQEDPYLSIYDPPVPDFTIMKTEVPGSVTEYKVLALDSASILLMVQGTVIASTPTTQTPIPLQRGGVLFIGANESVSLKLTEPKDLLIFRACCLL
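Test system: human PMI in coupled enzyme assay; Input: PMI at 15 ng/mL final; Medium: HEPES buffer, pH 7.4; Schedule: 20 min incubation at room temperature; Technique: resorufin fluorescence at Ex 544/Em 590 nm; Compound: 20 µM single dose; Probe or stimulus: Near-saturating mannose-6-phosphate, 1.0 mM.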
DTT redox prof: compounds producing H2O2 with reducing agent – biochemical, NIH compound library profiling, artefact control for MLSCN library redox annotation, primary screen | DTT-dependent redox cycling H2O2, phenol red/HRP absorbance; 100% = 100 µM peroxide control, 0% = buffer | activation, % at 10 µM | hit rate 0.03% among 200,000;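 active means activation of at least 50% relative to the plate's high and low controls in the primary single-dose screen; inactive means activation below 50%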;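 further: compound incubated with DTT at 0.8 mM final as the reducing agent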
PMI activator: phosphomannose isomerase (human) activation | activation factor at 20 µM | purified human PMI, coupled resazurin fluorescence, 20 min; stronger effect = higher value; 1 = vehicle control, 0 substrate-free wells | hit rate 0.005% among 190,000 | AID 1214 | P34949;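 active means activation factor of 2 or more at 20 µM, relative to plate controls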
Diaphorase act: diaphorase activation or chemical reduction counter-screen; Diaphorase/resazurin coupled assay, resorufin fluorescence, 16 min; stronger effect = higher value; 1 = vehicle wells, 0 = NADH-free wells; activation factor at 20 µM; hit rate 0.005% among 190,000; AID 1229;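 active means diaphorase activity raised at least twofold by the compound at 20 µM; inactive means activation factor below 2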
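System – purified diaphorase enzyme from Clostridium kluyveri · Input – enzyme 0.07 U/mL final · Also added – final NADH 0.114 mM, resazurin 0.1 mM · Measured by – fluorescence of resorufin, 544 nm excitation, 590 nm emission · Timing – 16 min enzyme reaction, ambient temperature · Measure – resorufin increase flagging diaphorase activators or reducers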
NCF1 inh: inhibitors of human p47phox binding; P14598; p47phox/p22phox peptide binding, fluorescence polarization, 2 h; inhibition, % at 24.7 µM; hit rate 0.53% among 220,000; AID 1274;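 active means inhibition above about 30%, limit read from the data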;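 further: 0% = p47phox with labelled peptide and 100% = labelled peptide alone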
HMGR II inh: blocks class II HMG-CoA reductase of Enterococcus faecalis | purified E. faecalis HMGR, NADPH absorbance 340 nm kinetic | inhibition, % at 10 µM | hit rate 0.41% among 190,000;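 active means inhibition above a set limit, the median over all tested compounds plus 3 SD, cut at about 9.5% in these data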;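 further: enzyme runs in reverse so mevalonate oxidation gives rising NADPH absorbance; 0% = complete reaction with DMSO and 100% = background rate lacking mevalonate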
Numbers without * were called inactive.

How did O=C(CN1C2CCCC1CC(NC(=O)c1ccccc1)C2)Nc1nccs1 (stereo not given) do in these assays?
PMI act hi M6P: 1.1; DTT redox prof: 1; PMI activator: 1.1; Diaphorase act: 1; NCF1 inh: -1; HMGR II inh: -2

How did CCOc1ccc(NC(=O)CN2C(=O)/C(=C3\SC(=S)N(C4CCS(=O)(=O)C4)C3=O)c3ccccc32)cc1 (stereo not given) do in these assays?
NCF1 inh: 63*

What do the screens show for `CC(=O)OCc1c(C)cc(C)c(/C=C(/C#N)C(N)=O)c1C`?
PMI act hi M6P: 1.1; DTT redox prof: -1; PMI activator: 1.1; Diaphorase act: 1.1; NCF1 inh: -3; HMGR II inh: -2

What do the screens show for `O=C(Nc1c2c(nn1-c1ccc(F)cc1)CS(=O)(=O)C2)c1ccc(S(=O)(=O)N2CCOCC2)cc1`?
PMI act hi M6P: 1; DTT redox prof: -1; PMI activator: 1.1; Diaphorase act: 0.9; NCF1 inh: 12; HMGR II inh: -1

Results for CC(C)n1cc(CN2CCN(CCc3ccccc3)C(CCO)C2)cn1 (stereo not given) ?
PMI act hi M6P: 1.1; DTT redox prof: 1; PMI activator: 1; Diaphorase act: 0.9; NCF1 inh: -5; HMGR II inh: 0

What do the screens show for `Cn1cc(/C=N/Nc2ccccc2)c2ccccc21`?
PMI act hi M6P: 2.5*; DTT redox prof: -2; PMI activator: 1.6; Diaphorase act: 0.8; NCF1 inh: -7; HMGR II inh: 0

Results for CN(C)CCn1c(=S)[nH]c2ccccc2c1=O ?
PMI act hi M6P: 1.1; DTT redox prof: 0; PMI activator: 1; Diaphorase act: 1; NCF1 inh: -3; HMGR II inh: 1

What do the screens show for `COC(=O)Cc1cc(=O)[nH]c(/N=C(\N)Nc2ccc(C(C)C)cc2)n1`?
PMI act hi M6P: 0.9; DTT redox prof: 0; PMI activator: 0.9; Diaphorase act: 1; NCF1 inh: -16; HMGR II inh: 5

Results for N#Cc1c(-c2cccnc2)c2c([nH]c1=S)CCCC2 ?
PMI act hi M6P: 1.4; DTT redox prof: -2; PMI activator: 1.3; Diaphorase act: 0.7; NCF1 inh: 33*; HMGR II inh: 0

What do the screens show for `O=C(NCc1cccnc1)c1cc(-c2cccs2)on1`?
PMI act hi M6P: 1; DTT redox prof: 0; PMI activator: 1; Diaphorase act: 0.9; NCF1 inh: 138*; HMGR II inh: 0

How did CCc1cc(CN2CCOCC2)c(NC(=O)c2ccccc2)s1 do in these assays?
PMI act hi M6P: 0.9; DTT redox prof: 0; PMI activator: 0.9; Diaphorase act: 1; NCF1 inh: -15; HMGR II inh: 1

What do the screens show for `COc1ccc(NC(=O)N2CCC(CO)(CC3CCCCO3)CC2)c(OC)c1` (stereo not given)?
NCF1 inh: 3

How did Cc1cccc(N2CCN(C(=S)Nc3ccc4nc(N5CCN(C)CC5)cc(C)c4c3)CC2)c1C do in these assays?
PMI act hi M6P: 0.8; DTT redox prof: 0; PMI activator: 0.9; Diaphorase act: 1.7; NCF1 inh: 44*; HMGR II inh: 2

What do the screens show for `Cn1c(=O)c2ncn(CC(=O)N=Nc3c(O)[nH]c4ccccc34)c2n(C)c1=O`?
PMI act hi M6P: 1.1; DTT redox prof: 0; PMI activator: 1.1; Diaphorase act: 1.1; NCF1 inh: -9; HMGR II inh: 4

What do the screens show for `CN(CCCC[C@H](CNCc1ccc(-c2ccccc2)cc1)N1C[C@H](c2ccccc2)N(CCc2ccc(Cl)c(Cl)c2)C(=O)C1=O)Cc1ccc(-c2ccccc2)cc1`?
NCF1 inh: 51*

Results for CCOC(=O)c1ccc(-c2ccc(/C=N/NC(=O)CN(c3ccccc3Cl)S(C)(=O)=O)o2)cc1 ?
PMI act hi M6P: 1; DTT redox prof: 0; PMI activator: 0.9; Diaphorase act: 0.9; NCF1 inh: -40; HMGR II inh: -3

How did COc1cc(C(=O)NNC(=S)NC(=O)/C=C/c2ccccc2)cc(OC)c1OC do in these assays?
NCF1 inh: -17

What do the screens show for `CC[n+]1cc(-c2ccccc2)nc(N2CCOCC2)n1`?
PMI act hi M6P: 1; DTT redox prof: 2; PMI activator: 1.2; Diaphorase act: 0.8; NCF1 inh: 39*; HMGR II inh: 1

Results for Cc1ccc(-c2cc(-c3n[nH]c(=S)o3)c3ccccc3n2)cc1 ?
PMI act hi M6P: 2.2*; DTT redox prof: 0; PMI activator: 1.5; Diaphorase act: 0.8; NCF1 inh: -29; HMGR II inh: -2

What do the screens show for `Cc1ccccc1NC(=O)c1sc(Cl)nc1-c1ccccc1`?
PMI act hi M6P: 1; DTT redox prof: -1; PMI activator: 0.9; Diaphorase act: 0.9; NCF1 inh: 68*; HMGR II inh: -5

What do the screens show for `COc1ccc(-c2ccc3c(N)c(C(=O)c4ccc(OC)c(OC)c4)sc3n2)cc1`?
PMI act hi M6P: 1.8; DTT redox prof: 5; PMI activator: 1.3; Diaphorase act: 0.9; NCF1 inh: 13; HMGR II inh: 4

What do the screens show for `O=C(NCCN1CCOCC1)c1csc2c1CCCC2`?
PMI act hi M6P: 0.9; DTT redox prof: 1; PMI activator: 1; Diaphorase act: 0.9; NCF1 inh: 71*; HMGR II inh: 2

Results for O=C(O)Cc1sc(Nc2ccccc2)nc1-c1ccc(Cl)cc1 ?
PMI act hi M6P: 2.5*; DTT redox prof: 0; PMI activator: 1.6; Diaphorase act: 0.8; NCF1 inh: -15; HMGR II inh: -4

What do the screens show for `COc1c(C(=O)NNC(=O)c2ccccc2)csc1Br`?
NCF1 inh: -20

Results for CCOC(=O)Nc1ccc(C)cc1C ?
PMI act hi M6P: 1; DTT redox prof: 0; PMI activator: 1; Diaphorase act: 0.9; NCF1 inh: 117*; HMGR II inh: -7

What do the screens show for `OCCCc1nc2ccccc2[nH]1`?
PMI act hi M6P: 0.9; DTT redox prof: 0; PMI activator: 1; Diaphorase act: 0.9; HMGR II inh: -4

Results for NC(=O)c1cc(-c2ccccc2)nc(N2CCOCC2)n1 ?
PMI act hi M6P: 1; DTT redox prof: 1; PMI activator: 1; Diaphorase act: 1; NCF1 inh: -9; HMGR II inh: -1
